Tests used:
[1] = target: AMPK alpha2/beta1/gamma1 (Homo sapiens, UniProt P54619+P54646+Q9Y478); test: (§1) Agonist activity at human recombinant phosphorylated AMPK complex 7 alpha2/beta1/gamma1 expressed in baculovirus infected Sf21 cells assessed as phosphorylation of 5-FAM-labeled SAMS substrate preincubated for 30 mins in presence of AMPK activator followed by substrate addition measured after 60 mins
In short: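 Recombinant phosphorylated human AMPK complex; agonist tested as a 10-point titration up to 50 μM (∼2 nM to 50 μM in some series, ∼0.8 nM to 16 μM in others). EC50 is the average of at least two experiments. Percent maximum activation is the highest activation seen over the titration range, or the level at 50 μM.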

[2] = target: T1, AMPK alpha2/beta1/gamma1 (Homo sapiens) (UniProt P54646+P54619+Q9Y478); test: as §1, with “SAMS substrate at 0.002 to 50 uM preincubated for” for “SAMS substrate preincubated for”, “60 mins relative to AMP” for “60 mins”
T1 sequence (P54619 whole entry partner): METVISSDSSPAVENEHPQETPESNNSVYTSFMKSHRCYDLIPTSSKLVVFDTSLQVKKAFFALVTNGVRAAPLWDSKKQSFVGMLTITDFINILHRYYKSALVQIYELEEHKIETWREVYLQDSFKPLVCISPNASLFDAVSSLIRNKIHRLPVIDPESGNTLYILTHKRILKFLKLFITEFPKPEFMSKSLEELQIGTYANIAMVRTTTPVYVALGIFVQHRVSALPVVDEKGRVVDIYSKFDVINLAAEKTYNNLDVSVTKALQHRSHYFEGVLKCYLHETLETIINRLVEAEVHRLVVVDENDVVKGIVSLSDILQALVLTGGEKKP
T1 sequence (P54646 whole entry): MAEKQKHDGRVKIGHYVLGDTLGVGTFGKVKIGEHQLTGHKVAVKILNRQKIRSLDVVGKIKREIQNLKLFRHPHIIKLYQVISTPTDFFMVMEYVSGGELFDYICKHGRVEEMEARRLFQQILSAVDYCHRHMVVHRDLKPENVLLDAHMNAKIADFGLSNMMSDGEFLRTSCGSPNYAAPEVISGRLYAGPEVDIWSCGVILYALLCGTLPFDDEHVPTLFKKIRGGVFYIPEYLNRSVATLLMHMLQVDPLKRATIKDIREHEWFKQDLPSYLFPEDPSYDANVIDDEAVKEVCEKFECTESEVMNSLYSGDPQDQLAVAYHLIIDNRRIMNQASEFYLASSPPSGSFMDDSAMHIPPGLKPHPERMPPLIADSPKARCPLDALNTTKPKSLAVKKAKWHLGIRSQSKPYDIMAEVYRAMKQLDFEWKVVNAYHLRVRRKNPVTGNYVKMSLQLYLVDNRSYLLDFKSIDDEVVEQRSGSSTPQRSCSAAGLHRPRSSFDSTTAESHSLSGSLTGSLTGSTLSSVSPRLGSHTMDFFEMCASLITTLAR
T1 sequence (Q9Y478 2-270 partner limits assumed): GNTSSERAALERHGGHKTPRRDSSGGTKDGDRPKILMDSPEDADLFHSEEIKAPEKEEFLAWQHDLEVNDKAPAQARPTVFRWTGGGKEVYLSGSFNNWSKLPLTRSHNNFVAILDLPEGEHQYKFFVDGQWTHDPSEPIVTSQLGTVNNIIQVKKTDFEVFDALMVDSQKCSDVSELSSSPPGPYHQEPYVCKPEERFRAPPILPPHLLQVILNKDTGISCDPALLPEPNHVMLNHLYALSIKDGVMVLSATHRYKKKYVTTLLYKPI
In short: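 Recombinant human pAMPK complexes were titrated at 10 points over about 2 nM to 50 μM. EC50 is the average of at least two experiments. %max is the highest activation seen within that range.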

[3] = target: T1, AMPK alpha2/beta1/gamma1 (Homo sapiens); test: as §1, with “SAMS substrate at 50 uM preincubated for” for “SAMS substrate preincubated for”, “60 mins relative to AMP” for “60 mins”
In short: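 Activation of pAMPK7 is reported as percent activation at 50 μM, taken from 10-point titrations and averaged over at least two experiments.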

[4] = target: T1, AMPK alpha2/beta1/gamma1 (Homo sapiens); test: as §1, with “SAMS substrate at 0.0008 to 16 uM preincubated for” for “SAMS substrate preincubated for”, “60 mins relative to AMP” for “60 mins”
In short: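 Recombinant human pAMPK7 was titrated at 10 points over about 0.8 nM to 16 μM. EC50 is the average of at least two experiments. Percent maximum activation is the highest activation seen within that range.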

[5] = test system: Mus musculus; test: In vivo agonist activity at AMPK C57BL/6 mouse assessed as inhibition of de novo lipogenesis at 100 mg/kg, po administered via gavage; assay type: functional; settings: C57BL/6, po
[6] = test system: Mus musculus; test: In vivo agonist activity at AMPK in C57BL/6 mouse assessed as inhibition of de novo lipogenesis at 30 mg/kg, ip; assay type: functional; settings: C57BL/6, ip
[7] = Plasma clearance in C57BL/6 mouse by LC-MS/MS analysis; assay type: ADME
In short: (§2)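 C57BL/6 mice were dosed 2 mg/kg IV and 10 mg/kg PO. Reported parameters: plasma clearance, Vdss, terminal t1/2, Cmax, tmax and oral bioavailability F. AUCN is the plasma AUC after PO dosing normalized to dose.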

[8] = Terminal half life in C57BL/6 mouse by LC-MS/MS analysis; assay type: ADME; settings: in vivo, read-out: beta t1/2 (converted); in short: as §2
[9] = Oral bioavailability in C57BL/6 mouse by LC-MS/MS analysis; assay type: ADME, organism-based; settings: in vivo; in short: as §2
[10] = Volume of distribution at steady state in C57BL/6 mouse by LC-MS/MS analysis; assay type: ADME; settings: in vivo, read-out: Vdss; in short: as §2
[11] = test system: Mus musculus; test: Dose normalized AUC in po dosed C57BL/6 mouse administered via gavage by LC-MS/MS analysis; assay type: ADME, organism-based; settings: in vivo; in short: as §2
[12] = Plasma clearance in BCRP knockout mouse by LC-MS/MS analysis; assay type: ADME
[13] = Terminal half life in BCRP knockout mouse by LC-MS/MS analysis; assay type: ADME; settings: in vivo, read-out: beta t1/2 (converted)
[14] = Oral bioavailability in BCRP knockout mouse by LC-MS/MS analysis; assay type: ADME, organism-based; settings: in vivo
[15] = Volume of distribution at steady state in BCRP knockout mouse by LC-MS/MS analysis; assay type: ADME; settings: in vivo, read-out: Vdss
[16] = test system: Mus musculus; test: Dose normalized AUC in BCRP knockout mouse administered through oral gavage by LC-MS/MS analysis; assay type: ADME; settings: in vivo
[17] = Apparent permeability of compound in pig LLC-PK1 cells by HPLC analysis; assay type: ADME, cell-based, Sus scrofa; settings: llc-pk1
In short: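 LLC-PK1 monolayer on polycarbonate filter. Compound in HBSS added to the apical or basolateral side. Both sides sampled at end of incubation and quantified by HPLC. Papp is the mean of A→B and B→A values.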

Chain of AMPK alpha2/beta1/gamma1 (P54646 whole entry): as the sequence (P54646 whole entry) above
Chain of AMPK alpha2/beta1/gamma1 (P54619 whole entry): as the sequence (P54619 whole entry partner) above
Chain of AMPK alpha2/beta1/gamma1 (Q9Y478 whole entry): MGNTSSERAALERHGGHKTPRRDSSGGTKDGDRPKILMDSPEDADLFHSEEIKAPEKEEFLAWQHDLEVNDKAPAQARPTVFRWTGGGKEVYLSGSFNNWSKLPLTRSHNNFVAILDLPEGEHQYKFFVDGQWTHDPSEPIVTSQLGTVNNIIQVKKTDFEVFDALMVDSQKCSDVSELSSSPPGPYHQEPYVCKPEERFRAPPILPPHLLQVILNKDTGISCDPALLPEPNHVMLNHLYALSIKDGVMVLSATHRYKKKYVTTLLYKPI

Row | EC50 [1] | %max [3] | SMILES | also measured
1 | 0.8 µM | – | O=C(O)c1cccc(Sc2nc3cc(-c4ccc(-c5ccccc5)cc4)c(Cl)cc3[nH]2)c1 | %max [2]: 200%
2 | 0.032 µM | – | O=C(O)c1cc(Oc2nc3cc(-c4ccc(-c5ccccc5)cc4)c(Cl)cc3[nH]2)ccc1Cl | %max [4]: 310%
3 | – | 15% | O=C(O)CC[S+]([O-])c1nc2cc(Cl)c(Cl)cc2[nH]1 (configuration not stated) | –
4 | – | 14% | O=C(O)CCc1nc2ccccc2[nH]1 | –
5 | – | 35% | O=C(O)c1ccc(Sc2nc3cc(Cl)c(Cl)cc3[nH]2)cc1 | –
6 | – | 41% | O=C(O)CCc1nc2cc(Cl)ccc2[nH]1 | –
7 | 8 µM | 130% | O=C(O)CCc1nc2cc(Cl)c(-c3ccccc3)cc2[nH]1 | –
8 | – | 6% | O=C(O)c1ccccc1-c1nc2cc(Cl)c(Cl)cc2[nH]1 | –
9 | 0.003 µM | – | Cc1ccc(Oc2nc3cc(-c4ccc(-c5ccccc5O)cc4)c(Cl)cc3[nH]2)cc1C(=O)O | %max [4]: 230%
10 | 0.015 µM | – | O=C(O)c1cc(Oc2nc3cc(C#Cc4ccccc4)c(Cl)cc3[nH]2)ccc1Cl | %max [4]: 250%
11 | 0.061 µM | – | O=C(O)c1cccc(Oc2nc3cc(-c4ccc(-c5ccccc5)cc4)c(Cl)cc3[nH]2)c1 | %max [4]: 260%
12 | 0.2 µM | – | O=C(O)CSc1nc2cc(C#Cc3ccccc3)c(Cl)cc2[nH]1 | %max [2]: 320%
13 | – | 44% | O=C(O)CCc1nc2cc(Cl)c(Br)cc2[nH]1 | –
14 | 2.6 µM | 76% | O=C(O)c1csc(Sc2nc3cc(Cl)c(Cl)cc3[nH]2)n1 | –
15 | 0.011 µM | – | Cc1ccc(Oc2nc3cc(-c4ccc(-c5ccn[nH]5)cc4)c(Cl)cc3[nH]2)cc1C(=O)O | %max [4]: 260%

More lines, now with the values behind:

Row | SMILES | EC50 [1] | %max [3] | also measured
16 | O=C(O)CCSc1nc2cc(Cl)c(Cl)cc2[nH]1 | 8.5 µM | 130% | –
17 | Cc1ccc(Oc2nc3cc(-c4ccc5c(ccn5C)c4)c(Cl)cc3[nH]2)cc1C(=O)O | 0.002 µM | – | %max [4]: 340%
18 | O=C(O)c1ccccc1Sc1nc2cc(Cl)c(Cl)cc2[nH]1 | 8.1 µM | 130% | –
19 | O=C(O)c1cccc(-c2nc3cc(Cl)c(Cl)cc3[nH]2)c1 | – | 10% | –
20 | O=C(O)CSc1nc2cc(Cl)c(Cl)cc2[nH]1 | 4 µM | 130% | –
21 | Cc1cc2nc(CCC(=O)O)[nH]c2cc1C | – | 19% | –
22 | COc1ccc2[nH]c(CCC(=O)O)nc2c1 | – | 14% | –
23 | O=C(O)CSc1nc2cc(-c3ccc(-c4ccccc4)cc3)c(Cl)cc2[nH]1 | 0.15 µM | – | inhibition in vivo at 100 mg/kg [5]: 20%; %max [2]: 260%; inhibition in vivo at 30 mg/kg [6]: 40%; clearance [7]: 60 mL/min/kg; half-life [8]: 2.8 h; bioavailability [9]: 7%; Vd [10]: 6.7 L/kg; AUC/dose [11]: 0.05 µM·kg·h/mg; clearance [12]: 2.9 mL/min/kg; half-life [13]: 10.8 h; bioavailability [14]: 77%; Vd [15]: 2.6 L/kg; AUC/dose [16]: 11.4 µM·kg·h/mg; Papp [17]: Permeable
24 | O=C(O)Cc1cccc(Sc2nc3cc(Cl)c(Cl)cc3[nH]2)c1 | 2.9 µM | 140% | –
25 | Cc1ccc(Oc2nc3cc(C#Cc4ccccc4)c(Cl)cc3[nH]2)cc1C(=O)O | 0.007 µM | – | %max [4]: 240%
26 | O=C(O)CCc1nc2cc(Cl)c(Cl)cc2[nH]1 | 36 µM | 78% | –
27 | O=C(O)c1cccc(Sc2nc3cc(-c4ccc(-c5ccccc5O)cc4)c(Cl)cc3[nH]2)c1 | 0.029 µM | – | %max [2]: 100%
28 | O=C(O)c1cccc(Sc2nc3cc(Cl)c(Cl)cc3[nH]2)c1 | 7.4 µM | 150% | –
29 | O=C(O)CCc1nc2cc(Cl)c(-c3ccc(-c4ccccc4)cc3)cc2[nH]1 | 6 µM | 130% | –

From ChEMBL document CHEMBL4024751, “Hit-to-Lead Optimization and Discovery of 5-((5-([1,1'-Biphenyl]-4-yl)-6-chloro-1H-benzo[d]imidazol-2-yl)oxy)-2-methylbenzoic Acid (MK-3903): A Novel Class of Benzimidazole-Based Activators of AMP-Activated Protein Kinase” (J Med Chem, 2017)
